Most compounds without a hit are left out; they make up all but 2.9% or so of the library.
PGC1a acetyl inh: inhibitors of PGC1a acetylation signal, primary screen, cell-based, U2OS, AlphaScreen, inhibitor mode; AlphaScreen anti-acetyl-lysine; with virally co-expressed GCN5 acetyltransferase; inhibition, % at 15.6 µM; 0.17% of 350,000 active;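 active = every replicate shows inhibition of at least 40%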;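 note: 0% = neutral control wells and 100% = positive control wells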
Cneo AK release: Cryptococcus neoformans cell lysis inducers, primary screen, AK release luminescence, single concentration; C. neoformans lysis, adenylate kinase release luminescence, 4 h; normalised: neutral wells 0, clomiphene wells 100; lysis activity, % at 15 µM; 0.2% of 360,000 active; AID 651654, 2012;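 active = mean lysis activity across replicates of at least 80%, whatever share of replicates individually reach that level; inactive = mean lysis activity below 80%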
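Assay system: log-phase C. neoformans yeast / Quantity: yeast cell density of 5 × 10^6 cells/mL / Medium: fresh YPD growth medium / Compound: single dose / Timing: static 4 h at 37 °C with compound, 1 h detection / Measured by: adenylate kinase release luminescence / Read-out: lysis from increased AK signal / Benchmarks: Clomiphene as positive lysis control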
FGF22 binding: binders of human FGF22 protein, primary screen, FGF22 synaptogenesis inhibitor project, biophysical, thermal shift, single point. Fibroblast growth factor 22 (Homo sapiens), Q9HCT0. recombinant FGF22 thermal shift, SYPRO orange fluorescence; percent of sucrose octasulfate shift, DMSO zero. activity (Tm shift, normalised), % at 9.99 µM. 1.5% of 340,000 active;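 active = mean Tm shift, scaled 0 neutral to 100 positive control, at about 1.3% or above, every replicate too, limit read from the data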
Target sequence (Q9HCT0 whole entry, looked up): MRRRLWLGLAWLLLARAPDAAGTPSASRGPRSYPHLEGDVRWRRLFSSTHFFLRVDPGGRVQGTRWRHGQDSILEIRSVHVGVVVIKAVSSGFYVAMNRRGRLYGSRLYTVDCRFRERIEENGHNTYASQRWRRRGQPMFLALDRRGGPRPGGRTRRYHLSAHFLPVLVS
Ecoli rRNA inh: reduced GFP signal of wild-type E. coli, primary screen, bacterial rRNA inhibitor project, GFP/RFP fluorescence, OD600, single point; E. coli WT GFP vs humanized-ribosome RFP mutants, 24 h; hits give low values; DMSO median 0, no signal -100; 1.6% of 350,000 active; GFP signal change (wild-type ribosome), % (concentration not given with the values);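 active = significant combined selectivity score with lowered wild-type GFP, culture density cut under 30%, mutant RFP and density less affected; inactive = any of these conditions unmet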
Vif inh: HIV Vif self-association inhibitors, primary screen, imaging, HEK293T, single point; HEK293T cells, Vif self-association by quenched fluorescence, 24 h; 0.35% of 340,000 active; inhibition, % at 7.49 µM; in the data active = inhibition above about 50%, passing the limit was not always enough
PglD inh: C. jejuni PglD acetyltransferase inhibitors, primary screen, biochemical, DTNB colorimetric, single point. purified PglD enzyme, DTNB colorimetric CoA detection. inhibition, % at 12.5 µM. 0.098% of 360,000 active. AID 602405, 2012. UDP-N-acetylbacillosamine N-acetyltransferase PglD (Campylobacter jejuni); in the data active = inhibition above about 16%, passing the limit was not always enough
* marks the source's active call; other numbers are inactive results; / = not tested or not shown.

SMILES	PGC1a acetyl inh	Cneo AK release	FGF22 binding	Ecoli rRNA inh	Vif inh	PglD inh
Cc1ccc(S(=O)(=O)N(C)C[C@H]2Oc3ccc(NC(=O)CCC(F)(F)F)cc3CC(=O)N([C@@H](C)CO)C[C@@H]2C)cc1	-2	40	0	-1	/	3
O=C1CCC(=O)N1N1C(=O)C2C3c4ccccc4C(c4ccccc43)C2C1=O (configuration not stated)	-1	/	43*	9	-1	/
C1CC2CN(c3nc4nonc4nc3N3CCSCC3)CCN2C1 (configuration not stated)	4	/	44*	2	1	/
CCCN(CCC)CCCNc1ccc(C(=O)Nc2cccc(OC)c2)cc1[N+](=O)[O-]	/	1	0	-10	-15	-3
Cc1cc(C)nc(NC(C)(C)C(=O)O)n1	/	/	44*	2	1	/
CCN(CC)c1ccc(/C=N/NC(=O)c2cc3ccccc3[nH]2)cc1	/	-4	0	-18	19	4
Cc1cc(C)n(CCNC(=O)c2cc(COc3c(F)cccc3F)on2)n1	-9	0	0	-15	52*	4
CC(=O)N(C)C[C@@H]1Oc2ncc(C#Cc3ccccc3F)cc2C(=O)N([C@H](C)CO)C[C@@H]1C	-7	0	0	5	/	-2
COC(=O)C(=Cc1ccncc1)c1cccc2ccccc12	/	/	0	-20	-5	/
C[C@H]1CN([C@@H](C)CO)S(=O)(=O)c2ccc(-c3cccc(C#N)c3)cc2O[C@H]1CN(C)C(=O)c1ccc(F)cc1	-17	5	-1	-9	/	-1
C#CCOCCOCCOCCNc1nc(N2CCN(C(=O)CCCCCCCCCCNC(=O)[C@H](CCCCN)n3cc(CCO)nn3)CC2)nc(N2CCN(C(=O)CCCCCCCCCCNC(=O)[C@H](CCCCN)n3cc(CCCC(=O)O)nn3)CC2)n1	6	5	0	-40*	-1	-1
CNC(=S)N1N=C(c2cccs2)CC1c1ccc(OC)cc1 (configuration not stated)	1	-5	0	-21*	-2	8
C[C@@H]1CN([C@@H](C)CO)C(=O)c2cc(NC(=O)c3ccncc3)ccc2O[C@@H]1CN(C)S(=O)(=O)c1cn(C)cn1	10	0	-1	3	/	-2
C[C@@H]1CN([C@H](C)CO)C(=O)Cc2cc(NC(=O)C3CCCCC3)ccc2O[C@H]1CN(C)Cc1ccc(C(=O)O)cc1	32	-11	0	2	/	6
NC(=O)c1ccsc1NC(=O)COC(=O)Cc1cccc2ccccc12	1	-4	/	/	-31	1
O=C(COC(=O)c1ccc(Br)o1)NCc1ccc(F)cc1	/	0	27*	0	35	-1
O=C1OCC/C1=C1/NCCNC1=O	17	1	44*	/	-10	3
CC1=C(C(=O)Nc2ccccc2)C(c2ccccc2[N+](=O)[O-])NC(=O)N1 (configuration not stated)	13	0	43*	12	-2	-1
O=C(COC(=O)CSCc1ccccc1)NCc1ccccc1	7	/	43*	11	-1	/
COc1ccc(S(=O)(=O)Oc2cccc(/C=N/N=C3/NC(=O)C(CC(=O)O)S3)c2)cc1 (configuration not stated)	0	/	2.6*	-6	-3	/
Cc1cc(NC(=O)CCCC(=O)NCc2ccccc2)no1	/	/	0	20	0	/
COc1cccc(-c2csc(N3CCN(C(=O)Nc4ccccc4OC)CC3)n2)c1	1	/	0	-21	122*	/
COc1cccc(-c2nc3ccccc3c(=O)o2)c1	-3	-1	/	/	5	/
COc1ccc(Cl)cc1NC(=O)CNCc1cccs1	-7	3	0	-32*	-5	-4
C[C@@H]1CN([C@H](C)CO)C(=O)c2cccc(NC(=O)c3cnccn3)c2O[C@H]1CN(C)Cc1ccc2c(c1)OCO2	-3	-1	1	-2	/	5
COc1ccc(/C=C/C(=O)NCCc2nc3ccccc3[nH]2)cc1	-5	2	1	-26*	/	-4

Compound activity (PubChem BioAssay)
